Laboratory results published in paper PMC7941214 (Journal of medicinal chemistry, 2019).

Experiments:
E. coli ATCC 25922 = test: Broth microdilution MIC/MBC, E. coli; type: cell-based, Escherichia coli; conditions: for MIC E. coli ATCC 25922: value before the parentheses, two values = two repeats; for MBC E. coli ATCC 25922: value in parentheses
Outline: (§1)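 CLSI broth microdilution in cation-adjusted Mueller–Hinton broth. Log-phase cultures were diluted to 7.5 × 10^5 CFU/mL, then mixed 1:1 with 2-fold serial dilutions of gold complexes from DMSO or water stocks, in triplicate, and held 37 °C, 18 h, static. MIC: lowest concentration giving >90% inhibition by OD600 against medium-only and bacteria-only wells. […] E. coli ATCC 25922 quality control was checked each run with ciprofloxacin and […].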

P. aeruginosa NCTC 13437 = test: Broth microdilution MIC/MBC, P. aeruginosa; type: cell-based, Pseudomonas aeruginosa; conditions: for MIC P. aeruginosa NCTC 13437: value before the parentheses, two values = two repeats; for MBC P. aeruginosa NCTC 13437: value in parentheses
Outline: as §1

S. aureus JE2 (USA300) = test: Broth microdilution MIC/MBC, S. aureus; type: cell-based, Staphylococcus aureus; conditions: for MBC S. aureus JE2 (USA300): value in parentheses
Outline: as §1

A. baumannii NCTC 13420 = test: Broth microdilution MIC/MBC, A. baumannii; type: cell-based, Acinetobacter baumannii; conditions: for MIC A. baumannii NCTC 13420: value before the parentheses, two values = two repeats; for MBC A. baumannii NCTC 13420: value in parentheses
[1] = test system: K. pneumoniae ATCC 700603; test: Broth microdilution MIC/MBC, K. pneumoniae; type: cell-based, Klebsiella pneumoniae; conditions: for MIC K. pneumoniae ATCC 700603: value before the parentheses, two values = two repeats; for MBC K. pneumoniae ATCC 700603: value in parentheses
Outline: as §1

rat = conditions: cited from earlier work
E. faecium ATCC 700221 = test: Broth microdilution MIC/MBC, E. faecium; type: cell-based, Enterococcus faecium; conditions: for MBC E. faecium ATCC 700221: value in parentheses
Outline: as §1

Log P determination = conditions: n-octanol/water, Au by FAAS
A549 cells = test: Cytotoxicity assay; type: cell-based, human; conditions: read-out: IC50 against A549 cells; means ± SEM from two independent experiments
E. cloacae NCTC 13405 = test: Broth microdilution MIC/MBC, E. cloacae; type: cell-based, Enterobacter cloacae; conditions: for MIC E. cloacae NCTC 13405: value before the parentheses, two values = two repeats; for MBC E. cloacae NCTC 13405: value in parentheses
Outline: as §1

all strains = test: Broth microdilution, all strains taken together; type: cell-based; conditions: vs auranofin
[2] = value before the parentheses, two values = two repeats

Row | Compound | MIC E. coli ATCC 25922 (E. coli ATCC 25922) [µM] | MBC E. coli ATCC 25922 (E. coli ATCC 25922) [µM] | MIC P. aeruginosa NCTC 13437 (P. aeruginosa NCTC 13437) [µM] | MBC P. aeruginosa NCTC 13437 (P. aeruginosa NCTC 13437) [µM] | MBC S. aureus JE2 (USA300) (S. aureus JE2 (USA300)) [µM] | MIC A. baumannii NCTC 13420 (A. baumannii NCTC 13420) [µM] | MBC A. baumannii NCTC 13420 (A. baumannii NCTC 13420) [µM] | MIC K. pneumoniae ATCC 700603 [1] [µM] | MBC K. pneumoniae ATCC 700603 [1] [µM] | MBC E. faecium ATCC 700221 (E. faecium ATCC 700221) [µM] | log P (Log P determination) | MIC E. cloacae NCTC 13405 (E. cloacae NCTC 13405) [µM] | MBC E. cloacae NCTC 13405 (E. cloacae NCTC 13405) [µM] | further results
1 | CC[PH](CC)(CC)[Au][S][C@@H]1O[C@H](COC(C)=O)[C@@H](OC(C)=O)[C@H](OC(C)=O)[C@H]1OC(C)=O [Compound 1, (2,3,4,6-Tetra-O-acetyl-1-thio-β-D-glucopyranosato)-(triethylphosphine) Gold(I), reference compound] | 24 | 24 | 377 | 377 | 0.09 | 47 | 47 | 377 | 377 | 0.4 | 0.56 | 189 | 189 | MBC E. coli (E. coli ATCC 25922; MIC/MBC): 16 µg/mL; MIC E. coli (E. coli ATCC 25922; MIC/MBC): 16 µg/mL; MBC S. aureus (S. aureus JE2 (USA300); Table S1): 0.06 µg/mL; MIC S. aureus (S. aureus JE2 (USA300); Table S1): 0.03 µg/mL; MIC S. aureus JE2 (USA300) (S. aureus JE2 (USA300); [2]): 0.04 µM; MBC A. baumannii (A. baumannii NCTC 13420; MIC/MBC): 32 µg/mL; MIC A. baumannii (A. baumannii NCTC 13420; MIC/MBC): 32 µg/mL; MIC A. baumannii NCTC 13420 (A. baumannii NCTC 13420; listed as Auranofin): 47 µM; MBC A. baumannii NCTC 13420 (A. baumannii NCTC 13420; listed as Auranofin): 47 µM; MIC K. pneumoniae ATCC 700603 ([1]; listed as Auranofin): 377 µM; MBC K. pneumoniae ATCC 700603 ([1]; listed as Auranofin): 377 µM; rat acute oral LD50 (rat): 265 mg/kg; MBC E. faecium (E. faecium ATCC 700221; Table S1): 0.25 µg/mL; MIC E. faecium (E. faecium ATCC 700221; Table S1): 0.12 µg/mL; IC50 (A549 cells): 11.3 ± 1.9 µM
2 | CC[PH](CC)(CC)[Au][S]c1ccc(N)cc1 [Compound 17, (4-Aminobenzenethiolato)(triethylphosphine) Gold(I)] | 9 | 9 | 146 | 146 | 0.07 | 18 | 18 | 36 | 36 | 0.1 | 1.36 | 36 | 36 | fold enhancement of activity over auranofin, K. pneumoniae ([1]; vs auranofin): 10; MIC E. faecium ATCC 700221 (E. faecium ATCC 700221; [2]): 0.02 µM; fold enhancement of activity over auranofin, E. faecium (E. faecium ATCC 700221; vs auranofin): more than 7; fold enhancement of activity over auranofin, all strains (all strains): up to 10
